# Sampled rows, rich in hits. Any-hit rate of the full collection: about 2.5%.
# NSD2 HMT inh: inhibitors of human histone methyltransferase NSD2; NSD2 peptide methylation, AlphaScreen, 120 min; inhibition, % at 12.5 µM; AID 743445; 310,000 compounds, 0.54% hits
# CDK5 inh: CDK5/p35 (human) kinase inhibition; Q00535+Q15078; Recombinant CDK5/p35, ADP-Glo luminescence, 60 min; inhibition, % at 10 µM; 330,000 compounds, 0.01% hits; AID 488839;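 active = highest replicate inhibition of at least 50% and at least 75% of replicates reaching 50%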
# SR-BI DiI-HDL act: activators of SR-BI mediated HDL lipid uptake. CHO ldlA[mSR-BI] cells, DiI-HDL uptake fluorescence, 3 h; 100 = double the neutral-control signal. activation, % at 12.5 µM. 320,000 compounds, 0.096% hits. AID 504775;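 active = mean replicate activation of at least 60% and every replicate at or above 60%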
#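 system = CHO ldlA[mSR-BI] cells, LDL receptor-null, SR-BI overexpressing | medium = Ham's F12 with 0.5% BSA, HEPES 25 mM, pH 7.4 | probe or stimulus = DiI-HDL 10 µg/mL | compound dosing = single-point compound dose | incubation = compound exposure 3 h, 37 °C | technique = DiI fluorescence, bottom read | read-out = cell-associated DiI fluorescence as measure of HDL uptake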
# dFosB act: enhances mouse delta FosB homodimer DNA binding | purified delta FosB, TAMRA-CDK5 oligo fluorescence polarization; percent of positive-control signal above neutral wells | 340,000 compounds, 0.99% hits | AID 493131 | P13346 | activation, % at 25 µM;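 active = mean activation above about 17%, with every replicate also reaching it, limit read from the data, passing the limit was not always enough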
# SR-BI DiI inh: blocks mouse SR-BI lipid uptake from DiI-HDL. inhibition, % at 12.5 µM. ldlA[mSR-BI] CHO cells, DiI-HDL uptake fluorescence, 3 h. 320,000 compounds, 0.96% hits;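 active = mean replicate inhibition of at least 70% and a set share of replicates each scoring 70 or more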
# Target sequence (Q61009 whole entry, looked up): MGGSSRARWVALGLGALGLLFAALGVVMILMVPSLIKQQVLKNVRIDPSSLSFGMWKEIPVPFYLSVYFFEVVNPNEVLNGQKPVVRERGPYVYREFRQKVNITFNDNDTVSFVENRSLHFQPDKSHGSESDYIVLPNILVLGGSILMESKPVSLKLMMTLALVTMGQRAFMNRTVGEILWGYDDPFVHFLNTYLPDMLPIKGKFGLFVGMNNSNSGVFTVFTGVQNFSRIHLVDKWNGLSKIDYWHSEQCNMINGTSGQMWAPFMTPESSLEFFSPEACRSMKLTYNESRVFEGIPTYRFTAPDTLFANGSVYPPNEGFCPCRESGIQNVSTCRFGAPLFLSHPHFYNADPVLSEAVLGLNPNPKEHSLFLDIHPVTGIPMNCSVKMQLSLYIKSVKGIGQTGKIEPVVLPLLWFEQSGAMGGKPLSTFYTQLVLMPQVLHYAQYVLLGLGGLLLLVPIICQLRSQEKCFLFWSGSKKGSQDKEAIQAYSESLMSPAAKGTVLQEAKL
# Dyrk1A ADPGlo: Dyrk1A (rat) kinase inhibition | Q63470 | ADP-Glo luminescence, NFATc1 peptide | inhibition, % at 12.5 µM | 310,000 compounds, 0.43% hits
# Numbers stand for hits; – = inactive; ? = inconclusive; · = not tested or not shown. Cut-off read from the data, not from the text of the source, unless noted: active = inhibition above about 50%; inactive = the rest.
SMILES,NSD2 HMT inh,CDK5 inh,SR-BI DiI-HDL act,dFosB act,SR-BI DiI inh,Dyrk1A ADPGlo
CNC(=O)c1cccc(NC(=O)c2cc(-c3ccccc3)nc3c2cnn3C(C)C)c1,–,–,–,–,82,–
O=C(CCn1c(=O)c2cccn2c2ccccc21)Nc1ccc(F)cc1,–,–,–,–,75,–
COc1ccc2c(-c3ccc(OCCN4CCCCC4)cc3)c(-c3ccccc3OC)sc2c1,·,–,–,48,–,–
COc1ccc(CNC(=O)[C@@H]2CC=C[C@@H]3CCN(Cc4ccc(Cl)c(Cl)c4)C(=O)[C@@H]32)cc1,·,–,–,–,–,–
O=C(Nc1ccccc1Cl)c1ccc2c(c1)N(Cc1ccc(F)cc1)C(=O)CS2=O (centres undefined),·,–,–,–,82,–
Cc1cc(NC(=O)COC(=O)c2oc3c(ccc4ccccc43)c2C)no1,–,–,·,–,·,–
CC(C)C[C@@H](CN1CCC[C@@H]1CN1C(=O)C(=O)NC[C@@H]1Cc1ccccc1)N1C[C@H](Cc2ccc(O)cc2)N(CCc2ccccc2)C(=O)C1=O,·,–,·,–,·,–
CN1C(=O)N(C)C2(c3ccccc3)NC(=O)NC12c1ccccc1 (centres undefined),–,–,–,–,–,–
O=C1NC(=Nc2ccc(Cl)cc2)/C(=C/c2ccco2)S1,–,–,–,–,82.0,–
CC(C)(C)c1ccc(C(=O)NC(=S)Nc2nc3c(s2)CCCC3)cc1,–,–,–,–,–,–
CCC(=O)NC(=S)Nc1cccc(NC(=O)c2ccc(Cl)cc2Cl)c1,–,–,–,–,81,–
C=Cc1cccc(NC(=O)c2ccc(NC(=O)c3ccco3)cc2)c1,–,–,–,–,92,–
CC(=O)c1cccc(CN2CCCCC2C(=O)Nc2ccc(Oc3ccccc3)nc2)c1 (centres undefined),–,–,·,–,–,–
O=C(Nc1ccc(-c2nc3ccccc3o2)cc1)c1ccc(N2CCOCC2)c([N+](=O)[O-])c1,–,–,–,–,81,·
O=C(COc1ccc([N+](=O)[O-])cc1)Nc1cccc2nsnc12,–,–,–,–,–,–
Cc1ccc(SCc2c(C(=O)N/N=C/c3ccoc3)nnn2-c2nonc2N)cc1,–,–,–,–,–,–
Cc1nnc(-c2ccccc2)c(=O)n1/N=C/c1c(O)ccc2ccccc12,–,–,–,–,120,–
Cc1cccc(C(=O)c2c(N)sc3c2CCC(C)C3)c1 (centres undefined),–,–,–,–,73,–
O=C(N/N=C/c1ccc2nccnc2c1)c1ccncc1,–,–,355,–,–,–
O=C1C=C(O)c2cccc(O)c2C1=O,·,–,–,–,–,–
COCCN(C(=O)Nc1ccc(OC)cc1OC)C1CCN(C(C)=O)CC1,–,–,·,–,80,–
CCOC(=O)c1ccc(NC(=O)c2ccc(OC(C)C)c(OC)c2)cc1,–,–,–,–,92,·
Cc1cc(Nc2nc3ccccc3nc2Cl)n(-c2ccc([N+](=O)[O-])cc2)n1,–,–,–,–,79.2,·
CCOc1ccccc1NC(=O)c1nnn(CC(=O)Nc2cc(C)cc(C)c2)c1N,–,·,–,25.5,–,·
COc1ccccc1N(C)S(=O)(=O)c1ccc(C(=O)NCC2CCCCC2)cc1,–,–,–,–,–,–
SMILES,NSD2 HMT inh,CDK5 inh,SR-BI DiI-HDL act,dFosB act,SR-BI DiI inh,Dyrk1A ADPGlo
O=C(NCC(c1ccccc1)c1ccccc1)[C@H](Cc1c[nH]c2ccccc12)NC1(C(=O)NC2CCCCC2)CCN(Cc2ccccc2)CC1,–,·,·,·,·,·
CCOc1ccc(NC(=O)Nc2cc(OCC(F)(F)F)cc(OCC(F)(F)F)c2)cc1,–,–,–,–,75,–
CC(=O)O[C@H]1C2OC(=O)C(C)=C2[C@@H]2OC(=O)[C@]3(CCC4OC41C)OC23 (some centres undefined),·,–,–,–,–,–
COc1ccc(OCC(=O)Nc2ccc(N3CCN(C(=O)c4ccccc4C)CC3)cc2)cc1,–,–,–,–,77,–
N#Cc1ccccc1S(=O)(=O)N1CCC(C(=O)Nc2cccc(C(=O)NC3CC3)c2)CC1,–,–,–,–,–,–
COc1ccc(OC)c(NC(=O)COc2ccc(Br)cc2)c1,–,–,–,–,–,–
c1ccc2c(c1)CC/C2=N/Nc1nc2ccccc2[nH]1,–,–,–,31,–,–
COC(=O)[C@]12C[C@H](CC(=O)N3CCC(c4ccccc4)CC3)C(=O)N(Cc3ccc4c(c3)OCO4)C1=C[C@H](COCc1ccccc1)O[C@@H]2C,–,·,·,·,·,·
CCn1cc(/C=C(\NC(=O)c2ccccc2OC)C(=O)N2CCN(C)CC2)c2ccccc21,–,·,–,–,–,·
C(=C\c1ccccc1)/CSc1nnc(Cc2cccs2)n1-c1ccccc1,–,·,·,·,·,·
COc1cc(/C=C/C(=O)O)ccc1OS(=O)(=O)c1c(C)cc(C)cc1C,–,–,–,–,–,·
COc1cccc(C(=O)N=c2sc3c(C)ccc(OC)c3n2C)c1,·,–,–,–,81,–
CN(CC(=O)Nc1cccc(F)c1)C(=O)/C=C/c1cc(Br)ccc1OC(F)F,–,–,–,–,–,–
COC(=O)COc1ccc(C(c2c(C)[nH][nH]c2=O)c2c(C)[nH][nH]c2=O)cc1,–,–,·,–,·,–
Cc1ccc(-c2c(C)cc3oc(=O)cc(-c4ccccc4)c3c2C)cc1,·,–,–,–,78,–
COc1cccc(CN2CCC(C(=O)Nc3ccc(-c4cccc(C)c4)cc3)CC2)c1O,·,–,–,40,–,–
COC(C(=O)Nc1ccnn1C1CCN(Cc2ccc(CO)o2)CC1)c1ccccc1 (centres undefined),–,–,–,–,–,–
O=C(Nc1ccc(F)c(F)c1)C1CCCCC1,·,–,–,–,–,–
Cc1cc(C(=O)COC(=O)c2ccc(NC(=O)CC#N)cc2)c(C)n1C1CC1,–,–,–,–,79.2,–
COc1ccc(C2CC(c3cccc(Cl)c3)=NN2c2ccc(S(N)(=O)=O)cc2)cc1 (centres undefined),·,–,–,–,76.8,–
COc1ccc(OC)c2sc(N(CCN(C)C)C(=O)/C=C/c3cccs3)nc12,–,–,–,40,–,–
COC(=O)c1[nH]c2ccc(C)cc2c1NC(=O)Nc1ccccc1OC,–,–,–,–,80,–
Cc1nn(C)c(C)c1CNC(=O)Nc1cccc(Cl)c1C,–,–,–,–,–,·
CCc1ccc(-c2nc(CS(=O)CC(=O)NC3CCCCCC3)c(C)o2)cc1 (centres undefined),–,–,–,–,–,–
Cc1nc(N2CCCCC2)c2c(C)c(C(=O)Nc3ccccc3C(F)(F)F)sc2n1,–,–,–,–,–,–
Cc1cc(Nc2nc3ccccc3[nH]c2=O)n(-c2ccccc2)n1,·,–,–,?,–,–
Cc1ccc(NC(=O)CNc2cccc(Br)c2)cc1S(=O)(=O)N1CCOCC1,–,–,–,–,–,–
COc1cc(OC)c(NC(=O)c2cncn2-c2ccc(F)cc2)cc1Cl,–,–,–,–,71.7,–
C=CCNc1nc(NCC)nc(N2CCOCC2)n1,–,–,–,–,–,–
O=S(=O)(O)c1cc(O)c(N=Nc2ccc(O)cc2O)c2ccccc12,92,–,–,–,–,–
